UPR CHOP act: activators of apoptotic arm of unfolded protein response (CHOP); 330,000 tested, 0.34% active; activation, % at 10 µM; AID 449763; CHO-CHOP luciferase reporter, UPR activation, luminescence; percent of tunicamycin response over DMSO baseline;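 active means at 10 µM dose, activation of 40% or more, normalized to positive control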;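 further: 100% = tunicamycin at 10 µg/mL and 0% = DMSO alone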
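Dosing – one dose, 10 µM in 0.5% DMSO · System – CHO-CHOP cells, stable luciferase reporter of PERK-eIF2a-CHOP signalling · Input – 500 cells/well · Control set – tunicamycin 10 µg/mL final as positive, DMSO-only wells as negative · Timing – 6 h compound treatment, 37 °C · Measure – % activation vs tunicamycin · Technique – luminescence read with Steady-Glo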
T cruzi repl: blocks replication of Trypanosoma cruzi; T. cruzi beta-gal in NIH3T3, luminescence, 90 h; inhibition, % (concentration not given with the values); 300,000 tested, 1.4% active; AID 1885;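 active means mean inhibition across valid replicates above about 55%, limit read from the data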;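 further: signal also drops with host cell toxicity which is not excluded here; 0% = plate median of DMSO wells and 100% = zero luminescence signal; higher percent means less beta-gal luminescence so fewer parasites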
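Assay system: NIH/3T3 fibroblasts plus reporter T. cruzi. Amount: NIH/3T3 cells, 5,000 per well. Buffer or medium: DMEM, 2% fetal bovine serum. Doses: compound pinned at 50 nL/well, DMSO. Schedule: ≥90 h infection period, 3 h prior cell attachment. Signal: luminescent β-galactosidase signal after 60 min lysis. Read-out: parasite load inhibition, %.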
CSC inhib: blocks cancer stem cells. cancer stem cell-like cells viability, luminescence. inhibition, % at 7.5 µM. 300,000 tested, 1.1% active; in the data active means inhibition above about 75%; tested in HMLE shEcad cells
Mdm2 MdmX PPI: disrupts the human Mdm2-MdmX interaction. O15151+Q00987. SaOS-2 split-luciferase Mdm2/MdmX complementation, luminescence. inhibition, % at 8 µM. 330,000 tested, 3% active. AID 485346;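 active means inhibition of at least 50% at 8 µM in the primary screen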
Target sequence (O15151 whole entry, looked up): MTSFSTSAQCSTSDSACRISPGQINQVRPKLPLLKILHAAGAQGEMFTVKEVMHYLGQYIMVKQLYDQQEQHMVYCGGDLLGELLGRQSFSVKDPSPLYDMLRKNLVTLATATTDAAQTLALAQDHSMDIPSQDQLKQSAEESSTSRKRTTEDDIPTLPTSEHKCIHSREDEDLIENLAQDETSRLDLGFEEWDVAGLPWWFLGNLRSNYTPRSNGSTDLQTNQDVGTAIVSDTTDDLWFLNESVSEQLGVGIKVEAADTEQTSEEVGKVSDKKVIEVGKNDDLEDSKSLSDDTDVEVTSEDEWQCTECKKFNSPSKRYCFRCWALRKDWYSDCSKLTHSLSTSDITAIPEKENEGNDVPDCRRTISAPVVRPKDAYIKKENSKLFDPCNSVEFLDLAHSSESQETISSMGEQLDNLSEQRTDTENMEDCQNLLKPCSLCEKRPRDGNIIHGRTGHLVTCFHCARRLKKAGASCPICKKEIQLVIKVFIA
Target sequence (Q00987 whole entry, looked up): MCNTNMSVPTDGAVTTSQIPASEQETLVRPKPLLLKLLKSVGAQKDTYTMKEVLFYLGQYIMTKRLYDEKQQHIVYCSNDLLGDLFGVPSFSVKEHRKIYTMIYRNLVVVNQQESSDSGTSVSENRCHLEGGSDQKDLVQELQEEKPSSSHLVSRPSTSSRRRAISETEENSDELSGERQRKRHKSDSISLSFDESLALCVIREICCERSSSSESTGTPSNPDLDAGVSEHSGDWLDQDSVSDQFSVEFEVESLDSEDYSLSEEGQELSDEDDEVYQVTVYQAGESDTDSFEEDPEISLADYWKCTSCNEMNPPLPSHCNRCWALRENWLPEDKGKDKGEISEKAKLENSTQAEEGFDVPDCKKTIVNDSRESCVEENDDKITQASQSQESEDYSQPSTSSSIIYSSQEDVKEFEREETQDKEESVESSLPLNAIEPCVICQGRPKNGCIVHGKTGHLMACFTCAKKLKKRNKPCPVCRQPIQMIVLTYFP
UPR XBP1 act: activators of adaptive arm of unfolded protein response (XBP1); CHO-XBP1 luciferase reporter, IRE1-XBP1 UPR activation, luminescence; percent of tunicamycin response, DMSO as zero; 330,000 tested, 0.33% active; activation, % at 20 µM;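 active means versus positive control, 20 µM dose yields 30% or more activation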;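 further: 100% = tunicamycin at 10 µg/mL and 0% = DMSO only wells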
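Material: IRE1-XBP1 luciferase reporter CHO line / Quantity: one thousand reporter cells per well / Buffer or medium: F12 with 10% serum / Compound: 20 µM single concentration, DMSO 1% / Times: 6 h treatment, 37 °C / Detection: Steady-Glo luciferase glow luminescence, 10 min after reagent addition / Benchmarks: tunicamycin high, DMSO low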
Beta apoptosis: blocks beta cell apoptosis | AID 435005 | protection from apoptosis, % (no concentration beside the values) | 300,000 tested, 0.8% active | INS-1E cytokine-induced death, ATP luminescence, 48 h; percent of positive-control rescue, neutral wells zero;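 active means Every replicate reaches about 75%, or at least half do and their mean reaches it too, limit read from the data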;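 further: 0% = cytokine-treated negative control wells and 100% = positive control rescue; higher means more ATP so stronger rescue from cytokine killing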
Mdm2 MdmX conf: confirmation of human Mdm2/MdmX interaction inhibitors. shares compounds with Mdm2 MdmX PPI. Mdm2-MdmX binding, luminescent assay. inhibition, % at 8 µM. 10,000 tested, 55% active. AID 489028; in the data active means inhibition above about 40%
FLuc counter: full-length luciferase inhibition in Mdm2/MdmX counter-screen; shares compounds with Mdm2 MdmX PPI; AID 504607; SaOS-2 full-length luciferase counterscreen, luminescence; 6,200 tested, 77% active; inhibition, % at 8 µM;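 active means mean inhibition at 8 µM reaching about 37%, which flags the compound as non-specific, limit read from the data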;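 further: p53-null SaOS-2 cells with luciferase driven by a doxycycline-inducible promoter; compound on cells about two nights before reading with doxycycline added after day one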
The depositor's hits bear a star; ? = inconclusive; · = no result shown. A selection: hits, their analogues and other compounds. The true share with any hit is near 5%.

SMILES | UPR CHOP act | T cruzi repl | CSC inhib | Mdm2 MdmX PPI | UPR XBP1 act | Beta apoptosis | Mdm2 MdmX conf | others
COc1ccc2[nH]c3c(c2c1)CCN1C(=O)C(CC(=O)NC(C)(C)C)C[C@H](C(=O)N2CCCCC2)[C@@]31CCc1ccccc1 (stereo partly drawn) | 3 | · | · | 28 | -2 | · | ·
Cc1cccc(N2CCN(Cc3cn(C)nc3-c3ccccc3F)CC2)n1 | -1 | -64 | 51 | 55* | 1 | 26 | 70* | FLuc counter=49*
O=C(N/N=C/c1ccco1)C1CC1c1ccccc1 (stereo not drawn) | 0 | -4 | -5 | -20 | 0 | 0 | ·
COc1cccc(-c2nc(N3CCC(C)CC3)c3ccccc3n2)c1O | -2 | 44 | -3 | 24 | 0 | 12 | ·
N/C(=N\OC(=O)c1cccc(Cn2cc(C(F)(F)F)ccc2=O)c1)c1ccc(Cl)cc1 | 0 | 3 | 4 | 76* | 2 | 113* | 47* | FLuc counter=83*
Cn1cc(/C=N/n2cnc3scc(-c4ccc(Cl)cc4)c3c2=O)c2ccccc21 | 1 | 41 | 55 | 73* | 7 | 36 | 63* | FLuc counter=63*
CNC(=O)c1nnsc1S(=O)c1ccc(Cl)cc1 (stereo not drawn) | -11 | 60* | · | 98* | -10 | · | 94* | FLuc counter=3
C=CCSc1nc(C)c(CCCC)c(=O)[nH]1 | 1 | 10 | 0 | -34 | 0 | -3 | ·
N/C(=N\OC(=O)N1CCOCC1)c1ccccc1 | 3 | 45 | 26 | 64* | 3 | 2 | 6
CN(c1ccc([N+](=O)[O-])cc1/C=N/NC(=O)COc1ccccc1)C1CCCCC1 | 1 | 31 | -1 | 6 | 0 | 8 | ·
COc1cc2c(cc1OC)C(c1ccccc1)N(C(=O)CCl)CC2 (stereo not drawn) | -3 | -3 | -9 | 100* | -7 | 9 | 9
Cc1ccc(OCC(O)Cn2c3ccccc3c3ccccc32)cc1 (stereo not drawn) | -1 | 16 | ? | 42 | 1 | 38 | ·
C#Cc1ccc([C@@H]2C=C(C(=O)N3CCN(Cc4ccccc4)CC3)O[C@H](OCCCCO)C2)cc1 | 7 | 52 | 2 | 57* | 1 | 124* | 77* | FLuc counter=37*
C[C@@]12C(=O)Nc3ccccc3C(=O)N1[C@H]1c3cc(Br)ccc3OC[C@@H]1[C@@H]2c1ccccc1 | 0 | · | -17 | 63* | 1 | 7 | 53* | FLuc counter=31
Cc1ccccc1C(=O)Nc1ccc2c(c1)CCCN2C(=O)c1cccs1 | 1 | 3 | -9 | 84* | -2 | 14 | 68* | FLuc counter=40*
CCOc1ccc(NC(=O)CCCOc2cc(=O)n(C)c3ccccc23)cc1 | 2 | 25 | -9 | 52* | 1 | -3 | 20
O=C(Nc1ccc2c(c1)OCCO2)C1CCCN(S(=O)(=O)c2cccs2)C1 (stereo not drawn) | 4 | 1 | -12 | 11 | 2 | -5 | ·
COc1ccc(Cc2nnc(NS(=O)(=O)c3ccc(Cl)cc3)s2)cc1OC | -1 | 6 | 22 | -1 | 0 | -7 | ·
Cc1ccc(OCc2cc(C(=O)N(CCO)Cc3cccs3)no2)cc1C | 4 | 8 | 12 | -28 | -2 | -3 | ·
CCOc1cc(-c2c(C#N)c(N)nc3c2CCc2ccccc2-3)ccc1O | 3 | 21 | 0 | 81* | 2 | 7 | 79* | FLuc counter=51*
CCOC(=O)C1=C(C)N(C[C@@H]2CC[C@@H](Cc3ccc(-c4ccccc4)cc3)O2)C(=O)NC1c1cccc([N+](=O)[O-])c1 (stereo partly drawn) | 1 | · | · | 44 | 0 | · | ·
Cc1ccc(CN2C(=O)N/C(=C\c3ccc(N4CCOCC4)cc3)C2=O)cc1 | 3 | -6 | 30 | 7 | 7 | -3 | ·
COC(=O)c1c(C)oc2ccc(N(C(=O)c3ccncc3)S(=O)(=O)c3ccc(C)cc3)cc12 | -1 | -6 | -7 | 56* | 16 | 62 | 52* | FLuc counter=86*
CC(C)OC(=O)CSc1nc(N)c(C#N)c(-c2cccs2)c1C#N | 0 | 13 | -2 | -17 | 5 | 8 | ·
Cc1ccc(C(=O)NCCC(=O)NCc2ccco2)cc1 | 0 | -4 | -3 | 8 | -4 | 0 | ·
SMILES | UPR CHOP act | T cruzi repl | CSC inhib | Mdm2 MdmX PPI | UPR XBP1 act | Beta apoptosis | Mdm2 MdmX conf | others
Cc1ccc(NC(=O)CN2C(=O)c3ccccc3C2=O)nc1 | -1 | -5 | -4 | -8 | 0 | -4 | ·
Cc1ccnc(NC(=O)CCCOc2cc(=O)n(C)c3ccccc23)c1 | -3 | -3 | 38 | 75* | -1 | 34 | 84* | FLuc counter=117*
CCC(C(=O)O/N=C(\N)c1ccccc1)c1ccccc1 (stereo not drawn) | 1 | 13 | -5 | 35 | -2 | · | ·
Cc1cccc(C)c1NS(=O)(=O)c1cc2c3c(c1)CC(=O)N3CCC2 | -3 | 2 | 4 | 19 | -5 | -6 | ·
Cc1ccc(S(=O)(=O)N2CCN(C(=O)N(C)C)CC2)cc1 | -1 | -7 | -16 | 25 | -3 | -3 | ·
C=CCNc1nc(N)c([N+](=O)[O-])c(Nc2ccccc2OC)n1 | 1 | -9 | 6 | 59* | 24 | -13 | 18
CC(/C=N/NC(=O)c1cc(-c2ccc(Cl)cc2)nc2ccccc12)=C\c1ccco1 | 0 | 26 | 14 | 66* | 22 | 34 | 0
COc1ccc(/C=C2\SC(=S)N(CCCC(=O)Nc3ccccn3)C2=O)cc1OC | -2 | 24 | 30 | 63* | -4 | -11 | 52* | FLuc counter=76*
COc1cc(C#Cc2c(-c3cncn3C)n(C)c3ccc(-c4cnc(OC)nc4)cc23)cc(OC)c1 | 13 | · | ? | 66* | 4 | 25 | 39 | FLuc counter=63*
O=c1[nH]c(/C(Cl)=C/c2c(F)cccc2Cl)nc2cc(Cl)ccc12 | 2 | 0 | -12 | 9 | 4 | -13 | ·
Cc1cc(C)c2cc(C#N)c(SCC(=O)Nc3ccc4c(c3)OCO4)nc2c1 | 1 | 1 | 5 | 80* | 6 | 6 | 5
O=C(OCC(=O)c1ccc(Cl)cc1Cl)c1cnccn1 | -1 | -2 | -3 | -17 | -2 | 0 | ·
Nc1ccccc1C#CC(=O)c1ccccc1 | -5 | ? | 30 | 96* | -8 | 91* | 63* | FLuc counter=55*
